Source: ChEMBL document CHEMBL1828498, “Identification and characterization of a novel integrin-linked kinase inhibitor” (J Med Chem, 2011)
Activity calls are given as the source filed them. The calls are words filed in the database; no cut-off is given here.

Legend:
PC-3 [1] = assay: Antiproliferative activity against human PC3 cells assessed as suppression of cell viability by MTT assay; assay type: functional, cell-based
Procedure, shortened: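 Cancer lines seeded 5000/well and nonmalignant PrEC/MEC 8000/well in 10% FBS, 24 h before treatment. Compound exposure 24 h in 5% FBS medium, 0.1% final DMSO. MTT (0.25 mg/mL) for 1 h at 37°C, dye solubilized in DMSO, absorbance read at 570 nm. Mean ± SD, n = 6.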

[2] = target: T1, Scaffold protein ILK (Homo sapiens) (UniProt Q13418); assay: Inhibition of ILK in human MDA-MB-231 cells assessed as decrease in GSK3-beta phosphorylation by Western blot analysis; assay type: cell-based
T1 sequence (whole entry): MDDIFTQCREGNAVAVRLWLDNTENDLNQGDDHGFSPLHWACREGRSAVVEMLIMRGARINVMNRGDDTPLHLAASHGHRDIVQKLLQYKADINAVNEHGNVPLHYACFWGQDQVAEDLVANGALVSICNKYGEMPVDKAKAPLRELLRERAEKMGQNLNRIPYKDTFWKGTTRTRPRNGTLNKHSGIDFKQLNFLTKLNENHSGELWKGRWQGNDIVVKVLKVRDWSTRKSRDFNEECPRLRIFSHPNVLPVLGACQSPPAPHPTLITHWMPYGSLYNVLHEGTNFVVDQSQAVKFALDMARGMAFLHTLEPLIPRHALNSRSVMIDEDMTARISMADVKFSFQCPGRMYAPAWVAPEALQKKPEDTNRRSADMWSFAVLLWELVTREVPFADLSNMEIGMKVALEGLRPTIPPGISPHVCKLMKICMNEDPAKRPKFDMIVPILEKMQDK
Procedure, shortened: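 PC-3 and MDA-MB-231 cells exposed 24 h in 5% FBS medium across a concentration series. Phospho-GSK3β (Ser9) and phospho-MLC (Thr18/Ser19) detected by immunoblot: SDS lysis, primary 1:1000 at 4°C for 2 h, HRP secondary, ECL. Representative of three experiments.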

[3] = target: Rapamycin-insensitive companion of mTOR (Homo sapiens) (UniProt Q6R327); assay: Inhibition of mTORC2 in human PC3 cells assessed as PKCalpha phosphorylation by Western blot analysis; assay type: cell-based; conditions: PC-3
Sequence of Rapamycin-insensitive companion of mTOR (Homo sapiens) (Q6R327 whole entry): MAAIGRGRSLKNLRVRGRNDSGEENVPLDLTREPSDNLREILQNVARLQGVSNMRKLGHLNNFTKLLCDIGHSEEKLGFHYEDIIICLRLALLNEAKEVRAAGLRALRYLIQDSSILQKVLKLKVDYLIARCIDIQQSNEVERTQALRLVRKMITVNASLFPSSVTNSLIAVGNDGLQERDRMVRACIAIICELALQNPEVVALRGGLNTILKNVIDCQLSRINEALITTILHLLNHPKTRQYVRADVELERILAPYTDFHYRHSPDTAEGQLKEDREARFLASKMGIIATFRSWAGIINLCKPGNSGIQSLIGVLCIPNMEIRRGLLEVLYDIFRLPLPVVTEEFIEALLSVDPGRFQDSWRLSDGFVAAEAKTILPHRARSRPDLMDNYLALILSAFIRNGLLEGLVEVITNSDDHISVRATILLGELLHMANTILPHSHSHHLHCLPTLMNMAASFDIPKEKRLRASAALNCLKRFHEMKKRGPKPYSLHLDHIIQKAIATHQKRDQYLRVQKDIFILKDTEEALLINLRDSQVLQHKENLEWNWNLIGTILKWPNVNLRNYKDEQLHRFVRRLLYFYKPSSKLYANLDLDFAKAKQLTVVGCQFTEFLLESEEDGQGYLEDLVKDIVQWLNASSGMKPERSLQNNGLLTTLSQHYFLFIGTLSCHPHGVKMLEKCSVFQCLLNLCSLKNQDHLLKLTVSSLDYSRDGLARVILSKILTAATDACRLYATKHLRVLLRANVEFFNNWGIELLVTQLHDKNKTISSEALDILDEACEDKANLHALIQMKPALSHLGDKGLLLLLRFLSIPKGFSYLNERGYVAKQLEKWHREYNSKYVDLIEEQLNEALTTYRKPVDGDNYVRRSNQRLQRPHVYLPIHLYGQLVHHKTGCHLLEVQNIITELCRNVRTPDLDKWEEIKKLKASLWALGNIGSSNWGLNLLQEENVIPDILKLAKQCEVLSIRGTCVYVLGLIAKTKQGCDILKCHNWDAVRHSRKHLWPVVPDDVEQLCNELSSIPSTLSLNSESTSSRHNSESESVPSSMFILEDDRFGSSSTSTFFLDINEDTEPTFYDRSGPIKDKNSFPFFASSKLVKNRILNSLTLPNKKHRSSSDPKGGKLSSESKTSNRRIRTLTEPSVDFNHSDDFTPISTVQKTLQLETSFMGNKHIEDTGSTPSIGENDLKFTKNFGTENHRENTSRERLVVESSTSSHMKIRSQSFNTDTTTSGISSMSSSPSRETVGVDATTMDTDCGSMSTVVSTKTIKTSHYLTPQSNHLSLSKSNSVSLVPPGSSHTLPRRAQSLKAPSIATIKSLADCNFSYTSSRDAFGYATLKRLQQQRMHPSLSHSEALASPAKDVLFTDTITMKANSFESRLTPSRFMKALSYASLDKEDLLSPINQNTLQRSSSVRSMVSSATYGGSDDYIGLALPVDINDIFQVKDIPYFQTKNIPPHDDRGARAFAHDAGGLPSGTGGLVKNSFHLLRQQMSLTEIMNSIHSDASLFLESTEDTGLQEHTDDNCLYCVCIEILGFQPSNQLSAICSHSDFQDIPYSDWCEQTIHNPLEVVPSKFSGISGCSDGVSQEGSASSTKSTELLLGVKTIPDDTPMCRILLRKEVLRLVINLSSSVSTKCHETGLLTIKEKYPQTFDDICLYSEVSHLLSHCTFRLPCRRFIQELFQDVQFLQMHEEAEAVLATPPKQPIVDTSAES
Procedure, shortened: (§1)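 Cells exposed 24 h in 5% FBS medium, final DMSO 0.1%; lysed in 1% SDS/10 mM EDTA/50 mM Tris pH 8.1, equal protein on SDS-PAGE, nitrocellulose, primary antibody 1:1000 at 4°C for 2 h, HRP secondary 1:5000, ECL detection; blots representative of three independent experiments.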

PC-3 [4] = assay: Reduction in YB-1 concentration in human PC3 cells expressing constitutively active ILK after 24 hrs by Western blot analysis; assay type: functional, cell-based
Procedure, shortened: (§2)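 PC-3 versus stable PC-3/CA-ILK, or SKBR3 versus transient SKBR3/CA-ILK (electroporation, used 48 h after), treated 24 h in 5% FBS medium; immunoblotting with ECL; representative of three experiments.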

PC-3 [5] = assay: Reduction in EGFR concentration in human PC3 cells after 24 hrs by Western blot analysis; assay type: functional, cell-based; procedure, shortened: as §2
PC-3 [6] = assay: Reduction in EGFR concentration in human PC3 cells expressing constitutively active ILK after 24 hrs by Western blot analysis; assay type: functional, cell-based; procedure, shortened: as §2
SK-BR-3 [7] = assay: Reduction in YB-1 mRNA expression in human SKBR3 cells after 24 hrs by RT-PCR analysis; assay type: functional, cell-based
Procedure, shortened: (§3)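 PC-3, PC-3/CA-ILK, SKBR3 and SKBR3/CA-ILK cells treated 24 h in 5% FBS medium; total RNA from 1 × 10^6 cells by Trizol, 1 μg reverse-transcribed, then PCR with gene-specific primers and β-actin reference.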

SK-BR-3 [8] = assay: Reduction in HER2 concentration in human SKBR3 cells expressing constitutively active ILK after 24 hrs by Western blot analysis; assay type: functional, cell-based; procedure, shortened: as §2
SK-BR-3 [9] = assay: Reduction in EGFR mRNA expression in human SKBR3 cells after 24 hrs by RT-PCR analysis; assay type: functional, cell-based; procedure, shortened: as §3
[10] = target: Tyrosine-protein kinase ABL1 (Homo sapiens) (UniProt P00519); assay: Inhibition of Abl kinase at 5 uM assessed as remaining activity
Sequence of Tyrosine-protein kinase ABL1 (Homo sapiens) (P00519 whole entry): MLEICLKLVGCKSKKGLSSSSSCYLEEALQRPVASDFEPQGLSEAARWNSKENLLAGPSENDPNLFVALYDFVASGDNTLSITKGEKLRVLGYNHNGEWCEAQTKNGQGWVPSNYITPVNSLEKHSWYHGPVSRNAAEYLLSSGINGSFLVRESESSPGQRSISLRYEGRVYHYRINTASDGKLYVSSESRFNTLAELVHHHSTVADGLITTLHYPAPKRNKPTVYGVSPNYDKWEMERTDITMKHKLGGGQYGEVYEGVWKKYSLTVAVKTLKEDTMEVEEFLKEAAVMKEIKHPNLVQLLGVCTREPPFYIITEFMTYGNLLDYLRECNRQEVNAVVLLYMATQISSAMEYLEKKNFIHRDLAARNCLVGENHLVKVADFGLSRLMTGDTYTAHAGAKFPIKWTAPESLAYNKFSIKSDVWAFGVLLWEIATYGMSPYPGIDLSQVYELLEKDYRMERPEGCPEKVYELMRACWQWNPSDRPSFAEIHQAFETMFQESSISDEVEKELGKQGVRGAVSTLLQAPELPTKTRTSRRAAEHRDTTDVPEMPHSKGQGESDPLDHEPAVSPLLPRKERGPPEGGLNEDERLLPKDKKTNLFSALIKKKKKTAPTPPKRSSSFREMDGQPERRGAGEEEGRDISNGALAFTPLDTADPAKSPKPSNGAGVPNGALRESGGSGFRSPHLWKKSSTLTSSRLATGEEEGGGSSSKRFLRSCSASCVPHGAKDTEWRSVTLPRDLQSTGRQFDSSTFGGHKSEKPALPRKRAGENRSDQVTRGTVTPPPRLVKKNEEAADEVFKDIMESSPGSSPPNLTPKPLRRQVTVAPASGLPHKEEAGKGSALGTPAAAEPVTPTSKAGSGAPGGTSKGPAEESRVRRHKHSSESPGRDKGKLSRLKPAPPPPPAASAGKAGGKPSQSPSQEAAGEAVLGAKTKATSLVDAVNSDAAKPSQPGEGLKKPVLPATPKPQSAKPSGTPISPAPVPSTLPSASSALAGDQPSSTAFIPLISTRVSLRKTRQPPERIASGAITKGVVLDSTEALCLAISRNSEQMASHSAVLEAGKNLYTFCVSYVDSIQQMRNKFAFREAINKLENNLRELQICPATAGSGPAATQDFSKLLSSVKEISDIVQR
Procedure, shortened: (§4)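 Panel of 20 recombinant kinases, profiled by a commercial vendor.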

[11] = target: Receptor-type tyrosine-protein kinase FLT3 (Homo sapiens) (UniProt P36888); assay: Inhibition of Flt3 at 5 uM assessed as remaining activity; procedure, shortened: as §4
Sequence of Receptor-type tyrosine-protein kinase FLT3 (Homo sapiens) (P36888 whole entry): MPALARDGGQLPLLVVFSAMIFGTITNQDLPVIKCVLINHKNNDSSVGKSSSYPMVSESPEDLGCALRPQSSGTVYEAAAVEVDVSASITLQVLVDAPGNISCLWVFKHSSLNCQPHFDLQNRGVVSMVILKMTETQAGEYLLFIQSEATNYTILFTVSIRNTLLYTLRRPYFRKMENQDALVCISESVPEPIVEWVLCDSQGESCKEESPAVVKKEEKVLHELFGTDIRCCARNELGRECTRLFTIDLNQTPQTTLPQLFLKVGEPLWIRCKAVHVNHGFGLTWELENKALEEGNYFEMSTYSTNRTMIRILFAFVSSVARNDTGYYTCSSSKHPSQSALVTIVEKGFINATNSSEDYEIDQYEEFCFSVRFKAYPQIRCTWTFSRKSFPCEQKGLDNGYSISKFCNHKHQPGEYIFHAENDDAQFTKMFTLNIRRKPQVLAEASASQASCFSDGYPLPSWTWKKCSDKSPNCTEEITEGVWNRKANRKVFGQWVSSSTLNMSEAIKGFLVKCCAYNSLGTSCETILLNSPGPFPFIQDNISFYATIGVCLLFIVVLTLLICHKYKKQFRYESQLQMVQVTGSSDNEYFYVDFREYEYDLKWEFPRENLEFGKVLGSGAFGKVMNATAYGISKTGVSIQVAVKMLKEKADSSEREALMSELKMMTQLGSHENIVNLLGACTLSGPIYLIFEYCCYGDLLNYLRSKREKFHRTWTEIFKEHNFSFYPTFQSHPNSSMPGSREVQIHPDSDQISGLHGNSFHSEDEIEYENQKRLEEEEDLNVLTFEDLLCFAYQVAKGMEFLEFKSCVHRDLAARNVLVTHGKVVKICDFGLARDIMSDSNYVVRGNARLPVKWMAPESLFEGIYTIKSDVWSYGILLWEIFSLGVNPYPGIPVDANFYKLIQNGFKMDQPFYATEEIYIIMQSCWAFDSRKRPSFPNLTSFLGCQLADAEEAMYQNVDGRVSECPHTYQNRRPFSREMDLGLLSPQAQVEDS

[12] = target: Tyrosine-protein kinase JAK3 (Homo sapiens) (UniProt P52333); assay: Inhibition of Jak3 at 5 uM assessed as remaining activity; procedure, shortened: as §4
Sequence of Tyrosine-protein kinase JAK3 (Homo sapiens) (P52333 whole entry): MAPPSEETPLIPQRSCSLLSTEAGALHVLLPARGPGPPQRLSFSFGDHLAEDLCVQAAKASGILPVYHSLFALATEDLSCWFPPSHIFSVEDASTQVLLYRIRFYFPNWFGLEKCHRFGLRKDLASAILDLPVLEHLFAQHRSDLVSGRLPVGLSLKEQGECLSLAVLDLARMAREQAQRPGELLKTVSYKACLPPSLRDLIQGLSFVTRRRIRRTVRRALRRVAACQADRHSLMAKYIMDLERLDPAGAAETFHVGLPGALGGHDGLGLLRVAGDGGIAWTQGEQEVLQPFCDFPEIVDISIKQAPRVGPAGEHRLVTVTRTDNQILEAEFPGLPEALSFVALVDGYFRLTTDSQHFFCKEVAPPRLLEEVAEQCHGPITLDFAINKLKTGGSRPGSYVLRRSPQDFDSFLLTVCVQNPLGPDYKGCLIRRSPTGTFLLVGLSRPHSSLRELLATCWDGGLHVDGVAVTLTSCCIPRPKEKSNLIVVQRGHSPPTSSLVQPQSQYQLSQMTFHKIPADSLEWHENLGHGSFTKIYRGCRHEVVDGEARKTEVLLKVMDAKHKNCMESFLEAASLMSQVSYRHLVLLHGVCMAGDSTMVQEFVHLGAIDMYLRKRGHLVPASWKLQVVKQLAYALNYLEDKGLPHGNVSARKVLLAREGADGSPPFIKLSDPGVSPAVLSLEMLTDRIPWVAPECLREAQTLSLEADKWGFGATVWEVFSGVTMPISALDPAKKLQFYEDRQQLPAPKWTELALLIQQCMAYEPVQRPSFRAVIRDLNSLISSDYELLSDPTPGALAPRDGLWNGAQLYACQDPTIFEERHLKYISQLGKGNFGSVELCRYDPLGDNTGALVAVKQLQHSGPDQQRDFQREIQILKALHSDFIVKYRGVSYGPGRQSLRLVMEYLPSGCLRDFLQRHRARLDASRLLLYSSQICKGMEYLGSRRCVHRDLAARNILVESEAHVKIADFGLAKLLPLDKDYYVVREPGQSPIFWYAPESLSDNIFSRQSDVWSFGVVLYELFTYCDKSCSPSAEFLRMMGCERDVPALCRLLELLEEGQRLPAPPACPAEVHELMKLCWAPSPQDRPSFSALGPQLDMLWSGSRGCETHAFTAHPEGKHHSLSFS

PC-3 [13] = assay: Induction of change in cell cycle distribution in human PC3 cells up to 2 uM after 48 hrs by flow cytometry; assay type: functional, cell-based
Procedure, shortened: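 Treated PC-3 cells harvested, fixed in 100% ethanol, stained 30 min at 37°C in the dark with 80 μg/mL PI, 100 μg/mL RNase, 0.1% Triton X-100. Phase distribution by flow cytometry. Mean ± SD, n = 3. Methods give 48 h exposure; the figure legend gives 24 h in 5% FBS.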

PC-3 [14] = assay: Induction of apoptosis in human PC3 cells assessed as PARP cleavage by Western blot analysis; assay type: functional, cell-based
Procedure, shortened: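 PC-3 cells treated 24 h in 5% FBS medium. Lysed in 1% SDS/10 mM EDTA/50 mM Tris pH 8.1, equal protein on SDS-PAGE, primary antibody 1:1000 at 4°C for 2 h, HRP secondary, ECL detection. Read-outs PARP cleavage and LC3-II conversion; blots representative of three experiments.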

[15] = target: T2, 3-phosphoinositide-dependent protein kinase 1 (Homo sapiens) (UniProt O15530); assay: Inhibition of PDK2 in human MDA-MB-231 cells assessed as Akt Thr-308 dephosphorylation by Western blot analysis; assay type: functional, cell-based; procedure, shortened: as §1
T2 sequence (whole entry): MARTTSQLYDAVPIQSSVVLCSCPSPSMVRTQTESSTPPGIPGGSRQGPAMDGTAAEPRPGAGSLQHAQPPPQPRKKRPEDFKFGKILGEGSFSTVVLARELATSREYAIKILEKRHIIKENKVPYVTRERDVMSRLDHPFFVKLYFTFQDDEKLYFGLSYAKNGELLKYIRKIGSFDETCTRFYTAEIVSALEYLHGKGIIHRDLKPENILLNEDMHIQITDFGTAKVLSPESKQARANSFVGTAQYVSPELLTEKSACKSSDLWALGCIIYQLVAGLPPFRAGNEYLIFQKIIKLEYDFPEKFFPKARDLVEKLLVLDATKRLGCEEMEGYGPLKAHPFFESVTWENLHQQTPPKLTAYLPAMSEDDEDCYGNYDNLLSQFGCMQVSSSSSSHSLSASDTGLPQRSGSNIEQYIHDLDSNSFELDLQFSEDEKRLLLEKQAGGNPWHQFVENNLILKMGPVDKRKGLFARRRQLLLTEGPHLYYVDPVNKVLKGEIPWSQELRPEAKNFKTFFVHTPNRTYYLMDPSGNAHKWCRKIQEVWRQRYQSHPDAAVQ

PC-3 [16] = assay: Induction of apoptosis in human PC3 cells assessed as late apoptotic cells at 2 uM by annexin V/PI staining (reference value: 9.8%); assay type: functional
PC-3 [17] = assay: Induction of apoptosis in human PC3 cells assessed as early apoptotic cells at 2 uM by annexin V/PI staining (reference value: 5.6%); assay type: functional

IC50 (PC-3 [1]): 2000 nM
inhibition [2]: Active
inhibition [3]: inactive
Activity [10]: 73%
Activity [11]: 66%
Activity [12]: 128%
inhibition [15]: inactive
Compound: CNC(=O)CCc1cc(-c2ccc(-c3ccc(C(F)(F)F)cc3)cc2)n(-c2ccc(N3CCNCC3)cc2)n1
Activity (PC-3 [4]): inactive
Activity (PC-3 [5]): Dose-dependent effect
Activity (PC-3 [6]): inactive
Activity (SK-BR-3 [7]): Dose-dependent effect
Activity (SK-BR-3 [8]): inactive
Activity (SK-BR-3 [9]): Dose-dependent effect
Activity (PC-3 [13]): inactive
Activity (PC-3 [14]): Dose-dependent effect
Activity (PC-3 [16]): 11.6%
Activity (PC-3 [17]): 7.1%
